Activity calls are given as the source filed them. The rule behind the calls is not given here.
Assays:
MV4-11 [1] = experiment: Induction of apoptosis in human MV4-11 cells assessed as early apoptotic cells at 1 uM after 24 hrs by annexin V-FITC/propidium iodide staining-based flow cytometric method (reference value: 3.54%); assay type: functional
NCI-H82 = experiment: Growth inhibition of human NCI-H82 cells after 72 hrs by CellTiter-Glo assay; assay type: functional; settings: NCI-H82, 72 h
[2] = Terminal half life in mouse liver microsomes by LC-MS/MS analysis; assay type: ADME, microsome; settings: read-out: beta t1/2 (converted)
Procedure, shortened: (§1)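 Metabolic stability measured by incubating compound in human, rat, mouse, dog and monkey liver microsomes. Terminal t1/2 determined.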

MV4-11 [3] = experiment: Induction of apoptosis in human MV4-11 cells assessed as early apoptotic cells at 0.2 uM after 24 hrs by annexin V-FITC/propidium iodide staining-based flow cytometric method (reference value: 3.54%); assay type: functional
HCT-116 = experiment: Growth inhibition of human HCT116 cells after 72 hrs by CellTiter-Glo assay; assay type: functional; settings: HCT-116, 72 h
[4] = Terminal half life in human liver microsomes by LC-MS/MS analysis; assay type: ADME, microsome; settings: read-out: beta t1/2 (converted); procedure, shortened: as §1
MV4-11 [5] = experiment: Induction of apoptosis in human MV4-11 cells assessed as late apoptotic cells at 2 uM after 24 hrs by annexin V-FITC/propidium iodide staining-based flow cytometric method (reference value: 2.54%); assay type: functional
[6] = biological target: Receptor-type tyrosine-protein kinase FLT3 (Homo sapiens) (UniProt P36888); experiment: Inhibition of FLT3 phosphorylation in human MV4-11 cells assessed as decrease in AKT phosphorylation at 0.02 to 1 uM after 24 hrs by Western blot analysis; assay type: cell-based
Chain of Receptor-type tyrosine-protein kinase FLT3 (Homo sapiens) (P36888 whole entry): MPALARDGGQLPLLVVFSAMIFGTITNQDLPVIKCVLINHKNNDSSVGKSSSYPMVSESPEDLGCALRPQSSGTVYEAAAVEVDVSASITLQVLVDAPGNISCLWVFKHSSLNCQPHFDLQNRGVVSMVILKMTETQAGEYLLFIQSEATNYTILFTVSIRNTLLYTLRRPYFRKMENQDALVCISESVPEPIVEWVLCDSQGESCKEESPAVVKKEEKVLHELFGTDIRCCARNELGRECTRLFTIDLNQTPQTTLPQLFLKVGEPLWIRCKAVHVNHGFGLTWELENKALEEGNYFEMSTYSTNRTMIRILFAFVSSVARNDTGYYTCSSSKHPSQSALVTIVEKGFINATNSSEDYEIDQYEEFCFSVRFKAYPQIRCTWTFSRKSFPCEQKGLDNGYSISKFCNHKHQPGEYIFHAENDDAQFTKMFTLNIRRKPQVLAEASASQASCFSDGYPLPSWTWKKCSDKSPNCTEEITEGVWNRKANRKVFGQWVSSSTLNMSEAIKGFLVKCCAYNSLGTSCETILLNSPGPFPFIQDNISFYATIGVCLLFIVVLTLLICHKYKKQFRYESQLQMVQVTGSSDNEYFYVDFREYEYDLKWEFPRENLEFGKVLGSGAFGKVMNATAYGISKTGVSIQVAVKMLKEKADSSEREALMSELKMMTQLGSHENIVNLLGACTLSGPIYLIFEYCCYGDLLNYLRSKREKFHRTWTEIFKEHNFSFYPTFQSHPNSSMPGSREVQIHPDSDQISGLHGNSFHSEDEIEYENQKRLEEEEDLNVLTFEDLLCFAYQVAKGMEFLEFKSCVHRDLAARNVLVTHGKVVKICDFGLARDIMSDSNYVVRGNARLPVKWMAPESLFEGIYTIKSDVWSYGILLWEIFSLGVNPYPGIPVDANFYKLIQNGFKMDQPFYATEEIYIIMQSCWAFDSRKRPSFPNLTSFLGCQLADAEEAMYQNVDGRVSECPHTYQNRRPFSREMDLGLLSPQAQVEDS
Procedure, shortened: (§2)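 MV4-11 cells treated with increasing concentrations of compound for 24 h. Lysates immunoblotted for phosphorylated FLT3, STAT5, ERK, AKT and Rb.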

Mus musculus = experiment: Toxicity in nu/nu mouse xenografted with human MV4-11 cells assessed as body weight loss at 15 to 40 mg/kg, iv qd administered for 21 days measuring during compound dosing; assay type: organism-based; settings: in vivo, 504 h
Procedure, shortened: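 Female nu/nu mice carried established MV4-11 xenografts. Once tumors reached 200 mm3, mice were grouped and given compound or vehicle by intravenous injection once daily at 15, 30 or 40 mg/kg/d for 21 days. A Cytarabine arm received 50 mg/kg/d iv. Body weight was tracked during dosing and expressed relative to initial weight set as 100%.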

[7] = Intrinsic clearance in mouse liver microsomes by LC-MS/MS analysis; assay type: ADME, microsome; settings: read-out: CLH
MV4-11 [8] = experiment: Induction of apoptosis in human MV4-11 cells assessed as early apoptotic cells at 0.5 uM after 24 hrs by annexin V-FITC/propidium iodide staining-based flow cytometric method (reference value: 3.54%); assay type: functional
[9] = biological target: Cyclin-dependent kinase 4/cyclin D1 (Homo sapiens, UniProt P11802); experiment: Inhibition of human CDK4/Cyclin D1 using RB protein as substrate preincubated for 20 mins followed by [gamma-33P]-ATP addition measure after 120 mins by filter binding method; assay type: protein-complex assay
Chain of Cyclin-dependent kinase 4/cyclin D1 (P11802 whole entry): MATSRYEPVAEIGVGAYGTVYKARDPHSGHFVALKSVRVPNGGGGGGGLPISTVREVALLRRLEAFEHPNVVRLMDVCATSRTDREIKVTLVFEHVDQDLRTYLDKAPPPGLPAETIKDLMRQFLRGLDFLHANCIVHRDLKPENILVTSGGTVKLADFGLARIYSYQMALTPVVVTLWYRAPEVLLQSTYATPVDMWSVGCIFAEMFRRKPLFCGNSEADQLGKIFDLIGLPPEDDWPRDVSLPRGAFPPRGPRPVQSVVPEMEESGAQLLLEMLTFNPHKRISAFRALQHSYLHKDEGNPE
Chain of Cyclin-dependent kinase 4/cyclin D1 (P24385 whole entry, further chain): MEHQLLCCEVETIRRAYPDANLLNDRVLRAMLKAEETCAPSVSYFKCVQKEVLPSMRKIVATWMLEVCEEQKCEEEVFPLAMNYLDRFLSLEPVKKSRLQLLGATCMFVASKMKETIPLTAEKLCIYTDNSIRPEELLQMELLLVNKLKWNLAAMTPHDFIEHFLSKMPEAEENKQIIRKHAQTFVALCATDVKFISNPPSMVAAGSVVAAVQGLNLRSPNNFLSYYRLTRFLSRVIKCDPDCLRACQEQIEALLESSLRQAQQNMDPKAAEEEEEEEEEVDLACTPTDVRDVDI
Procedure, shortened: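 Compound preincubated with kinase 20 min at room temperature. Reaction started with 10 μM [γ-33P]ATP and run 120 min at 25°C. Filter-binding read-out, curve-fitted IC50; mean ± SD of three independent experiments.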

MGC-803 = experiment: Growth inhibition of human MGC803 cells after 72 hrs by CellTiter-Glo assay; assay type: functional; settings: MGC-803, 72 h
MV4-11 [10] = experiment: Induction of apoptosis in human MV4-11 cells assessed as late apoptotic cells at 0.5 uM after 24 hrs by annexin V-FITC/propidium iodide staining-based flow cytometric method (reference value: 2.54%); assay type: functional
[11] = Toxicity in ICR mouse administered via gavage measured for 12 days; settings: in vivo, po
CDK2/Cyclin A1 = CDK2/Cyclin A1 (Homo sapiens, UniProt P24941); experiment: Inhibition of human CDK2/Cyclin A1 using histone H1 as substrate preincubated for 20 mins followed by [gamma-33P]-ATP addition measure after 120 mins by filter binding method; assay type: protein-complex assay
Procedure, shortened: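 Compound preincubated with kinase 20 min at room temperature. Filter-binding read-out, curve-fitted IC50; mean ± SD of three independent experiments.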

[12] = Terminal half life in rat liver microsomes by LC-MS/MS analysis; assay type: ADME, microsome; settings: read-out: beta t1/2 (converted); procedure, shortened: as §1
[13] = biological target: Receptor-type tyrosine-protein kinase FLT3 (Homo sapiens) (UniProt P36888); experiment: Inhibition of FLT3 phosphorylation in human MV4-11 cells assessed as decrease in ERK phosphorylation at 0.02 to 1 uM after 24 hrs by Western blot analysis; assay type: cell-based; procedure, shortened: as §2
Homo sapiens = species on record: Homo sapiens; experiment: Inhibition of CDK in human MV4-11 cells assessed as decrease in Rb phosphorylation at Ser807/811 after 24 hrs by Western blot analysis; assay type: cell-based; procedure, shortened: as §2
Lymphocyte = experiment: Cytotoxicity against human lymphocytes assessed as decrease in cell viability after 72 hrs by MTT assay; assay type: cell-based

CN1CCN(Cc2ccc(NC(=O)c3n[nH]cc3Nc3ncnc4[nH]ccc34)cc2)CC1
Activity (MV4-11 [1]): 31.56%
GI50 (NCI-H82): 110 nM
half-life [2]: 0.66 h
Activity (MV4-11 [3]): 15.02%
GI50 (HCT-116): 90 nM
half-life [4]: 1.72 h
Activity (MV4-11 [5]): 24.17%
inhibition [6]: Active
Activity (Mus musculus): Non-Toxic
CLint scaled [7]: 139 mL/min/kg
Activity (MV4-11 [8]): 28.54%
IC50 [9]: 0.85 nM
GI50 (MGC-803): 370 nM
Activity (MV4-11 [10]): 13.44%
LD50 at 288 h [11]: 186 mg/kg
IC50 (CDK2/Cyclin A1): 2.47 nM
half-life [12]: 1.03 h
inhibition [13]: Active
inhibition (Homo sapiens): Dose-dependent effect
IC50 (Lymphocyte): 492 nM

— ChEMBL document CHEMBL4052828, “Discovery of 4-((7H-Pyrrolo[2,3-d]pyrimidin-4-yl)amino)-N-(4-((4-methylpiperazin-1-yl)methyl)phenyl)-1H-pyrazole-3-carboxamide (FN-1501), an FLT3- and CDK-Kinase Inhibitor with Potentially High Efficiency against Acute Myelocytic Leukemia” (J Med Chem, 2018)
